Positions of bridges follow the written chain, without caps; N, C: chain ends. Non-standard residues stand in square brackets, D forms with d. Residues, ends and D or L forms follow the SMILES beside them. dBip = N[C@H](Cc1ccc(-c2ccccc2)cc1)C(=O)O; dPhe(4-Cl) = N[C@H](Cc1ccc(Cl)cc1)C(=O)O; 2Nal = N[C@@H](Cc1ccc2ccccc2c1)C(=O)O; d2Nal = N[C@H](Cc1ccc2ccccc2c1)C(=O)O; 3Pal = N[C@@H](Cc1cccnc1)C(=O)O
Assays:
[1] = molecular target: Somatostatin receptor type 4 (Homo sapiens, UniProt P31391); assay: Binding affinity towards cloned human somatostatin 4 (hsst) receptor
[2] = molecular target: Somatostatin receptor type 3 (Homo sapiens, UniProt P32745); assay: Binding affinity towards cloned human somatostatin 3 (hsst) receptor
Procedure, shortened: (§1)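 Membranes from CHO-K1 cells stably transfected with the human receptor subtype (calcium phosphate transfection, G418 selection), homogenised and washed in Tris-HCl. Separated by filtration on PEI-soaked GF/C filters; nonspecific binding with 1.0 µM SRIF.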

Somatostatin receptor = assay: Compound was tested for in vitro SRIF inhibition of GH release in rats; format: functional
Procedure, shortened: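 Adult male rat anterior pituitary cells, dispersed with trypsin/DNase, cultured 4-5 days. Then 3 h at 37 °C in medium 199 with 1% BSA, GHRH(1-29)NH2 1 nM and SRIF 1 nM, with analogue at six doses (up to 10 µM, some to 100 µM), triplicate wells. GH in medium measured by double-antibody RIA. Antagonist IC50 taken from n separate dose-response curves.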

[3] = molecular target: Somatostatin receptor type 1 (Homo sapiens, UniProt P30872); assay: Binding affinity towards cloned human somatostatin 1 (hsst) receptor; procedure, shortened: as §1
[4] = molecular target: Somatostatin receptor type 5 (Homo sapiens, UniProt P35346); assay: Binding affinity towards cloned human somatostatin 5 (hsst) receptor; procedure, shortened: as §1
[5] = molecular target: Somatostatin receptor type 2 (Homo sapiens, UniProt P30874); assay: Binding affinity towards cloned human somatostatin 2 (hsst) receptor; procedure, shortened: as §1
Sequence of Somatostatin receptor type 2 (P30874 whole entry): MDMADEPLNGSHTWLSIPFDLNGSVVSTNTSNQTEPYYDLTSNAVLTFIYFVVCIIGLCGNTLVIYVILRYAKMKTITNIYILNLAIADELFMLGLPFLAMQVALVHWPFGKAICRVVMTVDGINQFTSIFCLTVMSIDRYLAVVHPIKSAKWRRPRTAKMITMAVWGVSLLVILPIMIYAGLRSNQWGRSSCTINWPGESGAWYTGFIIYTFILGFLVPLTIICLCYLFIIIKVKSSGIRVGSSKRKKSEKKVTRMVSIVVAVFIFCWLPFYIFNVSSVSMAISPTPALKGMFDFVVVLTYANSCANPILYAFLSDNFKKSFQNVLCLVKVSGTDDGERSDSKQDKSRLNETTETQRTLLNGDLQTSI

Sequence of Somatostatin receptor type 5 (P35346 whole entry): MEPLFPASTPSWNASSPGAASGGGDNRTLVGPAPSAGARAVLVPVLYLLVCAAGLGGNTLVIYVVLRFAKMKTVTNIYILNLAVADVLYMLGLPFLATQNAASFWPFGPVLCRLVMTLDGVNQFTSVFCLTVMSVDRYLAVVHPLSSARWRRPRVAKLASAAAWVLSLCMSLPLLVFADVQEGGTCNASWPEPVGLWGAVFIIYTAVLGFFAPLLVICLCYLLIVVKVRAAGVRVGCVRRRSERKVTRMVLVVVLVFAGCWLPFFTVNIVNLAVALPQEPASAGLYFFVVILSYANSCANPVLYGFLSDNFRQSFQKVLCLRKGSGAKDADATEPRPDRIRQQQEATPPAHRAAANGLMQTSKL
Sequence of Somatostatin receptor type 1 (P30872 whole entry): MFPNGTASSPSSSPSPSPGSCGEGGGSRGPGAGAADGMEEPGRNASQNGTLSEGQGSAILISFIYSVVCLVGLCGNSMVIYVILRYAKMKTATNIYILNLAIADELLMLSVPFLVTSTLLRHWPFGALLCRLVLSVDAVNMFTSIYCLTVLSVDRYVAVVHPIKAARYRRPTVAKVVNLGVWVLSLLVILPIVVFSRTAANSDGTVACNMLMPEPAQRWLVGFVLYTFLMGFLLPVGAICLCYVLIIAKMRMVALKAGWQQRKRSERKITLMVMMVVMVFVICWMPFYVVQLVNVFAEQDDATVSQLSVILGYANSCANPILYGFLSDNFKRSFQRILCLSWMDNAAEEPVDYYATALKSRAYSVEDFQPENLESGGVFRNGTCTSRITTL
Sequence of Somatostatin receptor type 4 (P31391 whole entry): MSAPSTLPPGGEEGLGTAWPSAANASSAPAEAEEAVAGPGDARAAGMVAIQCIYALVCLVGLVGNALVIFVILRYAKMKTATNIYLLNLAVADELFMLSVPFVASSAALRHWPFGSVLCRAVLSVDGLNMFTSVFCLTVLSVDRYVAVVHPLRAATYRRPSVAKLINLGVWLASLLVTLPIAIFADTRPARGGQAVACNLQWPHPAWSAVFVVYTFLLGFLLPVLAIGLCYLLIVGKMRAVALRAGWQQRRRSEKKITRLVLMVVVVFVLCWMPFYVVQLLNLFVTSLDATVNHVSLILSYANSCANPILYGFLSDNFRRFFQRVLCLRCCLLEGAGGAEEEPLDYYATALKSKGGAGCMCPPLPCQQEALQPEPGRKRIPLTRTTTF
Sequence of Somatostatin receptor type 3 (P32745 whole entry): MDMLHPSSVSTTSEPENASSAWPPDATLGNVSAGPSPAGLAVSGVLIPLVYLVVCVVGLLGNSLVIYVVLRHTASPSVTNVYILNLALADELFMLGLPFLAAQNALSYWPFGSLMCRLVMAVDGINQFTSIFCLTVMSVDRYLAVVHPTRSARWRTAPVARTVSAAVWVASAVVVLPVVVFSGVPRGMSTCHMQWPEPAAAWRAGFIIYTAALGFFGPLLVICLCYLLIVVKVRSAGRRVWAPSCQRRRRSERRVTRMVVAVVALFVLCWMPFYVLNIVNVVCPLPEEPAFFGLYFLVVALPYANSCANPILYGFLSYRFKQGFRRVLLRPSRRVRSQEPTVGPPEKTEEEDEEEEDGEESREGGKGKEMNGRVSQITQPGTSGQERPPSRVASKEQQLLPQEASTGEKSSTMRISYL

Structure (SMILES)	IC50 [1]	IC50 [2]	IC50 (Somatostatin receptor)	IC50 [3]	Ki [4]	Ki [5]
CC(C)[C@@H]1NC(=O)[C@H](CCCCN)NC(=O)[C@@H](Cc2c[nH]c3ccccc23)NC(=O)[C@H](Cc2ccc(O)cc2)NC(=O)[C@H](NC(=O)[C@@H](N)Cc2ccc3ccccc3c2)CSSC[C@@H](C(=O)N[C@H](Cc2ccc3ccccc3c2)C(N)=O)NC1=O	1000 nM	2280 nM	280 nM	1000 nM	1250 nM	46.1 nM
C[C@@H](O)[C@H](NC(=O)[C@@H]1CSSC[C@@H](NC(=O)[C@@H](N)Cc2ccc(O)cc2)C(=O)N[C@@H](Cc2cccnc2)C(=O)N[C@H](Cc2c[nH]c3ccccc23)C(=O)N[C@@H](CCCCN)C(=O)N[C@@H]([C@@H](C)O)C(=O)N1)C(N)=O	1000 nM	1380 nM	98650 nM	1000 nM	–	1000 nM
CC(C)[C@H](NC(=O)[C@H](CCCCN)NC(=O)[C@@H](Cc1c[nH]c2ccccc12)NC(=O)[C@H](Cc1ccc(O)cc1)NC(=O)[C@@H](Cc1ccc(Cl)cc1)NC(=O)[C@@H](N)Cc1ccc2ccccc2c1)C(=O)N[C@@H](Cc1ccccc1)C(=O)N[C@H](C(N)=O)[C@@H](C)O (H-[2Nal][dPhe(4-Cl)]Y[dW]KVFT-NH2)	2840 nM	1130 nM	3030 nM	1000 nM	1840 nM	706 nM
CC(C)[C@@H]1NC(=O)[C@H](CCCCN)NC(=O)[C@@H](Cc2c[nH]c3ccccc23)NC(=O)[C@H](Cc2ccc(O)cc2)NC(=O)[C@H](NC(=O)[C@H](N)Cc2ccc(-c3ccccc3)cc2)CSSC[C@@H](C(=O)N[C@@H](Cc2ccc3ccccc3c2)C(N)=O)NC1=O (H-[dBip][dC]Y[dW]KVC[2Nal]-NH2; disulfide 2-7)	1000 nM	466 nM	810 nM	1440 nM	243 nM	793 nM
C[C@@H](O)[C@@H]1NC(=O)[C@H](CCCCN)NC(=O)[C@@H](Cc2c[nH]c3ccccc23)NC(=O)[C@H](Cc2ccc(O)cc2)NC(=O)[C@H](NC(=O)[C@H](N)Cc2ccc3ccccc3c2)CSSC[C@@H](C(=O)N[C@@H](Cc2ccc3ccccc3c2)C(N)=O)NC1=O	605 nM	–	180000 nM	1040 nM	–	202 nM
CC(=O)N[C@@H](Cc1ccc2ccccc2c1)C(=O)N[C@@H]1CSSC[C@@H](C(=O)N[C@@H](Cc2ccc3ccccc3c2)C(N)=O)NC(=O)[C@H](C(C)C)NC(=O)[C@H](CCCCN)NC(=O)[C@@H](Cc2c[nH]c3ccccc23)NC(=O)[C@H](Cc2ccc(O)cc2)NC1=O (Ac-[2Nal][dC]Y[dW]KVC[2Nal]-NH2; disulfide 2-7)	1000 nM	144 nM	56.7 nM	1020 nM	130 nM	48.2 nM
CC(C)[C@@H]1NC(=O)[C@H](CCCCN)NC(=O)[C@@H](Cc2c[nH]c3ccccc23)NC(=O)[C@H](Cc2ccc(O)cc2)NC(=O)[C@H](NC(=O)[C@@H](N)Cc2ccc3ccccc3c2)CSSC[C@@H](C(=O)NC(C)(C)C)NC1=O	–	–	108600 nM	–	–	–
CC(C)[C@H](NC(=O)[C@H](CCCCN)NC(=O)[C@@H](Cc1c[nH]c2ccccc12)NC(=O)[C@H](Cc1ccc(O)cc1)NC(=O)[C@@H](Cc1ccc(Cl)cc1)NC(=O)[C@H](N)Cc1ccc2ccccc2c1)C(=O)N[C@@H](Cc1ccccc1)C(=O)N[C@H](C(N)=O)[C@@H](C)O (H-[d2Nal][dPhe(4-Cl)]Y[dW]KVFT-NH2)	1000 nM	89.9 nM	3960 nM	1000 nM	21.6 nM	144 nM
C[C@@H](O)[C@H](NC(=O)[C@@H]1CSSC[C@@H](NC(=O)[C@@H](N)Cc2ccccc2)C(=O)N[C@@H](Cc2cccnc2)C(=O)N[C@H](Cc2c[nH]c3ccccc23)C(=O)N[C@@H](CCCCN)C(=O)N[C@@H]([C@@H](C)O)C(=O)N1)C(N)=O	1000 nM	934 nM	905 nM	1000 nM	2360 nM	291 nM

Second part, the compound after the results:

IC50 [1]	IC50 [2]	IC50 (Somatostatin receptor)	IC50 [3]	Ki [4]	Ki [5]	Structure (SMILES)
1000 nM	171 nM	15.1 nM	506 nM	524 nM	75.9 nM	CC(C)[C@@H]1NC(=O)[C@H](CCCCN)NC(=O)[C@@H](Cc2c[nH]c3ccccc23)NC(=O)[C@H](Cc2cccnc2)NC(=O)[C@H](NC(=O)[C@@H](N)Cc2ccc3ccccc3c2)CSSC[C@@H](C(=O)N[C@@H](Cc2ccc3ccccc3c2)C(N)=O)NC1=O (H-[2Nal][dC][3Pal][dW]KVC[2Nal]-NH2; disulfide 2-7)
312 nM	292 nM	1360 nM	494 nM	744 nM	68.5 nM	CC(C)[C@@H]1NC(=O)[C@H](CCCCN)NC(=O)[C@@H](Cc2c[nH]c3ccccc23)NC(=O)[C@H](Cc2ccc(O)cc2)NC(=O)[C@@H](NC(=O)[C@H](N)Cc2ccc3ccccc3c2)CSSC[C@H](C(=O)N[C@@H](Cc2ccc3ccccc3c2)C(N)=O)NC1=O (stereo in doubt; 23)
1000 nM	373 nM	58 nM	535 nM	769 nM	123 nM	CC(C)[C@@H]1NC(=O)[C@H](CCCCN)NC(=O)[C@@H](Cc2c[nH]c3ccccc23)NC(=O)[C@H](Cc2cccnc2)NC(=O)[C@H](NC(=O)[C@@H](N)Cc2ccccc2)CSSC[C@@H](C(=O)N[C@@H](Cc2ccc3ccccc3c2)C(N)=O)NC1=O (H-F[dC][3Pal][dW]KVC[2Nal]-NH2; disulfide 2-7)
–	–	56 nM	–	–	–	CC(C)[C@@H]1NC(=O)[C@H](CCCCN)NC(=O)[C@@H](Cc2c[nH]c3ccccc23)NC(=O)[C@H](Cc2cccnc2)NC(=O)[C@H](NC(=O)[C@@H](N)Cc2ccc3ccccc3c2)CSSC[C@@H](C(=O)N[C@@H](Cc2cccc(-c3ccccc3)c2)C(N)=O)NC1=O
–	–	375 nM	–	–	–	CC(C)[C@@H]1NC(=O)[C@H](CCCCN)NC(=O)[C@@H](Cc2c[nH]c3ccccc23)NC(=O)[C@H](Cc2ccc(O)cc2)NC(=O)[C@H](NC(=O)[C@H](N)Cc2ccc3ccccc3c2)CSSC[C@H](C(=O)N[C@H](Cc2ccc3ccccc3c2)C(N)=O)NC1=O
943 nM	68 nM	53 nM	1000 nM	501 nM	82.5 nM	CC(C)[C@@H]1NC(=O)[C@H](CCCCN)NC(=O)[C@@H](Cc2c[nH]c3ccccc23)NC(=O)[C@H](Cc2c[nH]cn2)NC(=O)[C@H](NC(=O)[C@@H](N)Cc2ccc3ccccc3c2)CSSC[C@@H](C(=O)N[C@@H](Cc2ccc3ccccc3c2)C(N)=O)NC1=O (H-[2Nal][dC]H[dW]KVC[2Nal]-NH2; disulfide 2-7)
